From ChEMBL document CHEMBL3102784, “Salicylanilide diethyl phosphates: synthesis, antimicrobial activity and cytotoxicity” (Bioorg Med Chem, 2014)
Converted amounts (≈) assume the structure as drawn. The source made the active and inactive calls. The rule behind the calls is not given here.

What was measured:
[1] = system: Lichtheimia corymbifera; assay: Antifungal activity against Absidia corymbifera 272 after 24 hrs by broth microdilution method; type: functional; settings: Lichtheimia corymbifera, 272, 24 h
Outline: (§1)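 Broth microdilution in RPMI 1640 with glutamine, fluconazole as reference. For yeasts, MIC is ≥80% growth reduction (IC80) versus control. For filamentous fungi, the value is expressed as IC50. Readings at 24 and 48 h.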

[2] = system: Staphylococcus epidermidis; assay: Antibacterial activity against Staphylococcus epidermidis H 6966/08 after 48 hrs by broth microdilution method; type: functional; settings: H 6966/08, 48 h
Outline: (§2)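 Broth microdilution in Mueller–Hinton broth, compounds dissolved in DMSO, tested over a dilution series from 500 downward. MIC taken as ≥95% growth reduction (IC95) versus drug-free control. Benzylpenicillin comparator. Readings at 24 and 48 h.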

[3] = system: Mycobacterium avium; assay: Antimycobacterial activity against isoniazid, rifampicin, ethambutol and ofloxacin-resistant Mycobacterium avium My 330/88 after 14 days; type: functional; settings: My 330/88, 336 h
Outline: (§3)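 Micromethod MIC in Šula's semisynthetic medium at 37 °C. Compounds added in DMSO at 1000 down to 0.032 µmol/L. Isoniazid standard in sterile water at 0.5–250 µmol/L. Inocula: H37Rv 10^3, M. avium 10^5, M. kansasii 10^4. Read at 14 and 21 d, plus 7 d for M. kansasii.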

[4] = system: Pichia kudriavzevii; assay: Antifungal activity against Candida krusei E28 after 24 hrs by broth microdilution method; type: functional; settings: E28, 24 h; outline: as §1
[5] = system: Candida albicans; assay: Antifungal activity against Candida albicans ATCC 44859 after 48 hrs by broth microdilution method; type: functional; settings: ATCC 44859, 48 h; outline: as §1
[6] = system: Staphylococcus aureus; assay: Antibacterial activity against methicillin-resistant Staphylococcus aureus H 5996/08 after 24 hrs by broth microdilution method; type: functional; settings: H 5996/08, 24 h; outline: as §2
[7] = system: Mycobacterium tuberculosis; assay: Antimycobacterial activity against Mycobacterium tuberculosis H37Rv My 331/88 after 21 days; type: functional; settings: H37Rv My 331/88, 504 h; outline: as §3
[8] = system: Candida tropicalis; assay: Antifungal activity against Candida tropicalis 156 at 500 micromol/L after 24 to 48 hrs by broth microdilution method; type: functional, organism-based; outline: as §1
[9] = system: Enterococcus sp.; assay: Antibacterial activity against Enterococcus sp. J 14365/08 at 500 micromol/L after 24 to 48 hrs by broth microdilution method; type: functional, organism-based; outline: as §2
[10] = system: Mycobacterium avium; assay: Antimycobacterial activity against isoniazid, rifampicin, ethambutol and ofloxacin-resistant Mycobacterium avium My 330/88 after 21 days; type: functional; settings: My 330/88, 504 h; outline: as §3
[11] = system: Aspergillus fumigatus; assay: Antifungal activity against Aspergillus fumigatus 231 after 48 hrs by broth microdilution method; type: functional; settings: Aspergillus fumigatus, 231, 48 h; outline: as §1
[12] = system: Mycobacterium kansasii; assay: Antimycobacterial activity against Mycobacterium kansasii 6509/96 after 14 days; type: functional; settings: 6509/96, 336 h; outline: as §3
[13] = system: Staphylococcus aureus; assay: Antibacterial activity against Staphylococcus aureus CCM 4516/08 after 48 hrs by broth microdilution method; type: functional; settings: CCM 4516/08, 48 h; outline: as §2
[14] = system: Pichia kudriavzevii; assay: Antifungal activity against Candida krusei E28 after 48 hrs by broth microdilution method; type: functional; settings: E28, 48 h; outline: as §1
[15] = system: Trichophyton mentagrophytes; assay: Antifungal activity against Trichophyton mentagrophytes 445 after 120 hrs by broth microdilution method; type: functional; settings: Trichophyton mentagrophytes, 445, 120 h
Outline: (§4)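 Filamentous dermatophyte tested by broth microdilution in RPMI 1640 with glutamine, fluconazole as reference. Value expressed as IC50 relative to growth control. Read at 72 and 120 h.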

[16] = system: Nakaseomyces glabratus; assay: Antifungal activity against Candida glabrata 20/I at 500 micromol/L after 24 to 48 hrs by broth microdilution method; type: functional, organism-based; outline: as §1
[17] = system: Mycobacterium kansasii; assay: Antimycobacterial activity against Mycobacterium kansasii 6509/96 after 7 days; type: functional; settings: 6509/96, 168 h; outline: as §3
[18] = system: Mycobacterium kansasii; assay: Antimycobacterial activity against Mycobacterium kansasii 6509/96 after 21 days; type: functional; settings: 6509/96, 504 h; outline: as §3
[19] = system: Mycobacterium kansasii; assay: Antimycobacterial activity against Mycobacterium kansasii My 235/80 after 21 days; type: functional; settings: My 235/80, 504 h; outline: as §3
[20] = system: Klebsiella pneumoniae; assay: Antibacterial activity against ESBL-positive Klebsiella pneumoniae J 14368/08 at 500 micromol/L after 24 to 48 hrs by broth microdilution method; type: functional, organism-based; outline: as §2
[21] = system: Staphylococcus aureus; assay: Antibacterial activity against Staphylococcus aureus CCM 4516/08 after 24 hrs by broth microdilution method; type: functional; settings: CCM 4516/08, 24 h; outline: as §2
[22] = system: Escherichia coli; assay: Antibacterial activity against Escherichia coli CCM 4517 at 500 micromol/L after 24 to 48 hrs by broth microdilution method; type: functional, organism-based; outline: as §2
[23] = system: Staphylococcus aureus; assay: Antibacterial activity against methicillin-resistant Staphylococcus aureus H 5996/08 after 48 hrs by broth microdilution method; type: functional; settings: H 5996/08, 48 h; outline: as §2
[24] = system: Staphylococcus epidermidis; assay: Antibacterial activity against Staphylococcus epidermidis H 6966/08 after 24 hrs by broth microdilution method; type: functional; settings: H 6966/08, 24 h; outline: as §2
[25] = system: Trichosporon asahii; assay: Antifungal activity against Trichosporon asahii 1188 after 48 hrs by broth microdilution method; type: functional; settings: Trichosporon asahii, 1188, 48 h; outline: as §1
[26] = system: Mycobacterium tuberculosis; assay: Antimycobacterial activity against Mycobacterium tuberculosis H37Rv My 331/88 after 14 days; type: functional; settings: H37Rv My 331/88, 336 h; outline: as §3
[27] = system: Mycobacterium kansasii; assay: Antimycobacterial activity against Mycobacterium kansasii My 235/80 after 14 days; type: functional; settings: My 235/80, 336 h; outline: as §3
[28] = system: Pseudomonas aeruginosa; assay: Antibacterial activity against Pseudomonas aeruginosa CCM 1961 at 500 micromol/L after 24 to 48 hrs by broth microdilution method; type: functional, organism-based; outline: as §2
[29] = system: HepG2; assay: Cytotoxicity against human HepG2 cells after 24 hrs by CellTiter assay; type: cell-based; settings: HepG2, 24 h
Outline: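 HepG2 cells (passage 27–33) in MEM with 10% FBS, L-glutamine and NEAA, seeded at 1×10^4 per well. Treated next day with compounds at 0.1–100 µM (or 0.1–25 µmol/L), triplicates, <1% DMSO, for 24 h at 37 °C, 5% CO2. MTS reagent added for 2 h, absorbance read at 490 nm. IC50 taken against untreated (100%) and 10% DMSO (0%) controls.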

[30] = system: Mycobacterium kansasii; assay: Antimycobacterial activity against Mycobacterium kansasii My 235/80 after 7 days; type: functional; settings: My 235/80, 168 h; outline: as §3
[31] = system: Lichtheimia corymbifera; assay: Antifungal activity against Absidia corymbifera 272 after 48 hrs by broth microdilution method; type: functional; settings: Lichtheimia corymbifera, 272, 48 h; outline: as §1
[32] = system: Candida albicans; assay: Antifungal activity against Candida albicans ATCC 44859 after 24 hrs by broth microdilution method; type: functional; settings: ATCC 44859, 24 h; outline: as §1
[33] = system: Trichophyton mentagrophytes; assay: Antifungal activity against Trichophyton mentagrophytes 445 after 72 hrs by broth microdilution method; type: functional; settings: Trichophyton mentagrophytes, 445, 72 h; outline: as §4
[34] = system: Aspergillus fumigatus; assay: Antifungal activity against Aspergillus fumigatus 231 after 24 hrs by broth microdilution method; type: functional; settings: Aspergillus fumigatus, 231, 24 h; outline: as §1
[35] = system: Klebsiella pneumoniae; assay: Antibacterial activity against Klebsiella pneumoniae D 11750/08 at 500 micromol/L after 24 to 48 hrs by broth microdilution method; type: functional, organism-based; outline: as §2
[36] = system: Trichosporon asahii; assay: Antifungal activity against Trichosporon asahii 1188 after 24 hrs by broth microdilution method; type: functional; settings: Trichosporon asahii, 1188, 24 h; outline: as §1

CCOP(=O)(OCC)Oc1ccc(Cl)cc1C(=O)Nc1ccc(Cl)c(Cl)c1
MIC50 [1]: > 500 µM | MIC95 [2]: > 500 µM | MIC [3]: 16 µM (≈ 7.24 µg/mL) | MIC80 [4]: > 500 µM | MIC80 [5]: > 500 µM | MIC95 [6]: > 500 µM | MIC [7]: 1 µM (≈ 0.453 µg/mL) | Activity [8]: inactive | Activity [9]: inactive | MIC [10]: 16 µM (≈ 7.24 µg/mL) | MIC50 [11]: > 500 µM | MIC [12]: 4 µM (≈ 1.81 µg/mL) | MIC95 [13]: > 500 µM | MIC80 [14]: > 500 µM | MIC50 [15]: 500 µM (≈ 226 µg/mL) | Activity [16]: inactive | MIC [17]: 4 µM (≈ 1.81 µg/mL) | MIC [18]: 4 µM (≈ 1.81 µg/mL) | MIC [19]: 4 µM (≈ 1.81 µg/mL) | Activity [20]: inactive | MIC95 [21]: > 500 µM | Activity [22]: inactive | MIC95 [23]: > 500 µM | MIC95 [24]: > 500 µM | MIC80 [25]: > 500 µM | MIC [26]: 1 µM (≈ 0.453 µg/mL) | MIC [27]: 4 µM (≈ 1.81 µg/mL) | Activity [28]: inactive | IC50 [29]: 2.84 µM | MIC [30]: 4 µM (≈ 1.81 µg/mL) | MIC50 [31]: > 500 µM | MIC80 [32]: > 500 µM | MIC50 [33]: 500 µM (≈ 226 µg/mL) | MIC50 [34]: > 500 µM | Activity [35]: inactive | MIC80 [36]: > 500 µM

CCOP(=O)(OCC)Oc1cc(Cl)ccc1C(=O)Nc1ccc(Cl)cc1
MIC50 [1]: > 500 µM | MIC95 [2]: 500 µM (≈ 209 µg/mL) | MIC [3]: 8 µM (≈ 3.35 µg/mL) | MIC80 [4]: > 500 µM | MIC80 [5]: > 500 µM | MIC95 [6]: 500 µM (≈ 209 µg/mL) | MIC [7]: 4 µM (≈ 1.67 µg/mL) | Activity [8]: inactive | Activity [9]: inactive | MIC [10]: 8 µM (≈ 3.35 µg/mL) | MIC50 [11]: > 500 µM | MIC [12]: 8 µM (≈ 3.35 µg/mL) | MIC95 [13]: 250 µM (≈ 105 µg/mL) | MIC80 [14]: > 500 µM | MIC50 [15]: 500 µM (≈ 209 µg/mL) | Activity [16]: inactive | MIC [17]: 4 µM (≈ 1.67 µg/mL) | MIC [18]: 8 µM (≈ 3.35 µg/mL) | MIC [19]: 8 µM (≈ 3.35 µg/mL) | Activity [20]: inactive | MIC95 [21]: 125 µM (≈ 52.3 µg/mL) | Activity [22]: inactive | MIC95 [23]: > 500 µM | MIC95 [24]: 250 µM (≈ 105 µg/mL) | MIC80 [25]: > 500 µM | MIC [26]: 4 µM (≈ 1.67 µg/mL) | MIC [27]: 4 µM (≈ 1.67 µg/mL) | Activity [28]: inactive | IC50 [29]: 5.6 µM | MIC [30]: 4 µM (≈ 1.67 µg/mL) | MIC50 [31]: > 500 µM | MIC80 [32]: > 500 µM | MIC50 [33]: 500 µM (≈ 209 µg/mL) | MIC50 [34]: > 500 µM | Activity [35]: inactive | MIC80 [36]: > 500 µM
